Assay results collected from several papers.
Protocols differ between the studies behind these lines.
Target: Tyrosine-protein kinase FRK (FRK, Homo sapiens, UniProt P42685)

CCN(CC)CCNC(=O)c1c(C)[nH]c(/C=C2\C(=O)Nc3ccc(Cl)cc32)c1C
remaining activity (enzyme activity; inhibitor; 0.5 µM): 59.3%

CN([C@@H]1CCc2c(CC(=O)O)c3cc(S(C)(=O)=O)ccc3n2C1)S(=O)(=O)c1ccc(F)cc1
remaining binding (cell-free assay; competition with immobilised ligand; 1 µM): 100%

c1nc2c(Nc3ccc4c(c3)OCCO4)nc(Nc3ccc4c(c3)OCCO4)nc2[nH]1
activity vs control (enzyme activity; inhibitor; 10 µM): 22%

Cc1sc(C(=O)NC2COC2)cc1-n1cc(NC(=O)Nc2c(F)cccc2Cl)cn1
remaining activity (enzyme activity; inhibitor; 10 µM): 87.3%

Cc1cc(NC(=O)c2cccc3cc(-c4cccc5[nH]nc(N)c45)ccc23)ccc1F
activity vs control (enzyme activity; inhibitor; 0.1 µM): 67%

CCCOc1ccc(OC)c(F)c1C(=O)c1ccc(C(=O)N[C@@H]2CNC[C@H]2NC(=O)c2ccc3[nH]ncc3c2)cc1
remaining activity (enzyme activity; inhibitor; 10 µM): 96%

O=C1CCc2cc(Nc3cc(OC4CCOCC4)c([N+](=O)[O-])cc3Cl)ccc2N1
remaining binding (cell-free assay; competition with immobilised ligand; 1 µM): 73%

O=C1NC(=O)c2cc(Nc3ccc(F)cc3)c(Nc3ccc(F)cc3)cc21
remaining signal (cell-free assay; 0.5 µM): 97.2%

CC(C)(C)c1nc2c(s1)c1nc(N)ncc1c1ccc(NS(=O)(=O)c3c(F)cccc3F)c(F)c12
remaining activity (enzyme activity; inhibitor; radiometric; 1 µM): 103%

CCCOc1ccc([C@@H]2[C@@H](C(=O)O)[C@H](c3ccc4c(c3)OCO4)CN2CC(=O)Nc2c(CC)cccc2CC)cc1
remaining binding (cell-free assay; competition with immobilised ligand; 1 µM): 89%

CN1CC(Oc2cnc(C#N)cc2-c2ccn3nc(NC(=O)C4CC4)cc3c2)C1
inhibition (enzyme activity; inhibitor; 1 µM): 0%

COc1cc2ncnc(Nc3ccc(Oc4ccccc4)c(C)c3C)c2cc1OC
inhibition (enzyme activity; inhibitor; 1 µM): 20%

Cc1ccc(Nc2nccc(N(C)c3ccc4c(C)n(C)nc4c3)n2)cc1S(N)(=O)=O
remaining signal (cell-free assay; 0.5 µM): 58.1%

CC/C(=N\NC(=O)NCc1cccc(O)c1)c1ccc(O)c(C)c1O
inhibition (enzyme activity; inhibitor; 0.1 µM): 0.5%

Cc1cnc(NC2CCOCC2)nc1-n1cnc(C(=O)NC(CN)c2cc(F)cc(Cl)c2)c1 (stereo not shown)
remaining activity (enzyme activity; inhibitor; radiometric; 1 µM): 98%

COc1cc(-c2cn(C3CCc4c(F)cccc4N(CC(F)(F)F)C3=O)nn2)ccc1-n1cnc(C)c1 (stereo not shown)
remaining binding (cell-free assay; competition with immobilised ligand; 1 µM): 100%

Cc1ccc(C(=O)NCc2ccsc2)cc1C#Cc1cn(C(C)C)c2ncnc(N)c12
activity vs control (enzyme activity; inhibitor; 1 µM): 2%

N#CCCc1ccc2c(c1)-c1[nH]c3ccc([N+](=O)[O-])cc3c1CC(=O)N2
remaining signal (cell-free assay; 0.5 µM): 92.7%

CC(=O)Nc1c(C(C)=O)c(=O)n(C)c2nc(-c3ccc(Cl)cc3Cl)c(-c3ccc(Cl)cc3)cc12
remaining binding (cell-free assay; competition with immobilised ligand; 1 µM): 100%

CC(C)(O)[C@H]1CC[C@H](Nc2ccc3ncc(-c4cccc(C(F)(F)F)c4)n3n2)CC1
remaining activity (enzyme activity; inhibitor; 1 µM): 57.7%

C[C@H](NC(=O)c1cnc2n1[C@](C)(Cc1ccc(C#N)cc1)C(=O)N2c1cc(Cl)c(F)c(Cl)c1)C(=O)NC1(c2ccccn2)CC1
remaining binding (cell-free assay; competition with immobilised ligand; 1 µM): 68%

CCN(CC)CCNC(=O)c1c(C)[nH]c(/C=C2\C(=O)Nc3ccc(F)cc32)c1C
inhibition (enzyme activity; inhibitor; 10 µM): 93%
